Numbered stars: 1 amine (or outer) side, 2 acyl side, 3 side chain; on linkers, the order of the positions; unused ones are H or OH. Square brackets hold non-standard residues; d marks the D form. Peptide text beside a SMILES is read from it. * marks the point of attachment. Isonicotinoyl(2-(4-Me-2-Py)) = Cc1ccnc(-c2cc(C(=O)*)ccn2)c1; X1 = O=C([C@H](Cc1c(F)cc(O)c(F)c1F)N[*:1])[*:2]
Assays:
[1] = biological target: T1, Y731F-α2 (Escherichia coli, UniProt P00452, Y731F); assay: [Re^I]* emission lifetime of peptide bound to Y731F-α2; assay type: binding; conditions: 10 μM peptide, 20 μM α2, pH 8.3
T1 sequence (P00452 1-761 Y731F): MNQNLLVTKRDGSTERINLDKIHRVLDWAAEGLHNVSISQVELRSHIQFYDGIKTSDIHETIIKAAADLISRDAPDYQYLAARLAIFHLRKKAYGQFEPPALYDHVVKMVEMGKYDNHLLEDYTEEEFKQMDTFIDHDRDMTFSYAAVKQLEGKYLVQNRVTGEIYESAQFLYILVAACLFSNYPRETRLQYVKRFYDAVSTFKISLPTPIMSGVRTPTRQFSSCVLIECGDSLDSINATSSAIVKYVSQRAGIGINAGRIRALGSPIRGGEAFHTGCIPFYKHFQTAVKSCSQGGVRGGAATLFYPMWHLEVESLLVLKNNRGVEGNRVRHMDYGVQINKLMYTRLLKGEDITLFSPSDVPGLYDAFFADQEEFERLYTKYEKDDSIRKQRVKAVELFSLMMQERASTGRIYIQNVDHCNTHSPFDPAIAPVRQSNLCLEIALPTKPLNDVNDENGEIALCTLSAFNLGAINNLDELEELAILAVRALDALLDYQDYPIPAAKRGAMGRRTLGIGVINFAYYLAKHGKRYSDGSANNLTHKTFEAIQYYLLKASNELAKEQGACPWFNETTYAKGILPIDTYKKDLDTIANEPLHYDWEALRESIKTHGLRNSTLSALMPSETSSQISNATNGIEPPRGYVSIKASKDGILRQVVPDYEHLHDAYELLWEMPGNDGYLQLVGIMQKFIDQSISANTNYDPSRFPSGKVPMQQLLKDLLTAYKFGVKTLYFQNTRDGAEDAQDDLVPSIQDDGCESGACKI
How it was run: (§1)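 Time-resolved [Re] emission, monitored at 610 nm. Samples held 10 μM Re-labelled test peptide, 200 μM Ru(NH3)6Cl3, 1 mM CDP and 3 mM ATP in 50 mM sodium borate, pH 8.3, 15 mM MgSO4, 5% glycerol. For the bound state, 20 μM His6-tagged E. coli α2 mutant was added. Samples were equilibrated 3 min at 23 °C and measured while flowing. Lifetimes came from weighted least-squares fits of averaged traces.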

[2] = biological target: T1, Y731F-α2; assay: Flash-quench transient absorption: •F3Y radical in presence of Y731F-α2; assay type: biochemical
[3] = test system: α2 mutants; assay: Charge-separated state lifetime in presence of α2 proteins; assay type: physicochemical, Escherichia coli; conditions: each of the protein mutants, in words
[4] = [Re^I]* emission lifetime of peptide in solution; assay type: physicochemical
How it was run: as §1

[5] = Flash-quench transient absorption: •F3Y radical of free peptide; assay type: physicochemical
How it was run: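 Free Re-labelled test peptide (50 μM) with 1 mM Ru(NH3)6Cl3 flash quencher, 1 mM CDP and 3 mM ATP in 50 mM borate, pH 8.3, 15 mM MgSO4, 5% glycerol. Samples were equilibrated 3 min at 23 °C and flowed through the cuvette, then excited with a 7 ns 355 nm pulse. Spectra averaged three data sets with FFT noise filtering. Kinetic traces were fitted by weighted least squares; errors are one SD.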

In the case of CC[C@H](C)[C@H](NC(=O)[C@H](CCC(N)=O)NC(=O)CNC(=O)[C@@H](NC(=O)[C@H](CC(C)C)NC(=O)[C@H](Cc1c(F)cc(O)c(F)c1F)NC(=O)c1ccnc(-c2cc(C)ccn2)c1)C(C)C)C(=O)N[C@@H](CC(=O)O)C(=O)N[C@@H](CO)C(=O)N[C@@H](CCC(=O)O)C(=O)N[C@H](C(=O)N[C@@H](CC(=O)O)C(=O)N[C@H](C(=O)N[C@@H](CC(=O)O)C(=O)N[C@@H](CC(=O)O)C(=O)N[C@@H](CC(C)C)C(=O)N[C@@H](CO)C(=O)N[C@@H](CC(N)=O)C(=O)N[C@@H](Cc1ccccc1)C(=O)N[C@@H](CCC(N)=O)C(=O)N[C@@H](CC(C)C)C(=O)O)[C@@H](C)O)C(C)C [[Re]–F3Y–βC19] ({Isonicotinoyl(2-(4-Me-2-Py))}-[X1]LVGQIDSEVDTDDLSNFQL-OH; N-terminus and C-terminus assumed), the “[Re^I]* emission lifetime, "on" state” value [1] is reported as 29 ns, the “radical lifetime change / radical injection (in words)” value ([2]; Y731F-α2) is reported as “cannot competently inject the radical into α2” and the “•F3Y lifetime τ410” value ([2]; Y731F-α2, 410 nm, monoexponential, 50 μM peptide, 100 μM α2, pH 8.3) is reported as 14.2 ± 0.2 μs. For the same compound, the “•F3Y lifetime τ425” value ([2]; Y731F-α2, 425 nm, monoexponential, 50 μM peptide, 100 μM α2, pH 8.3) was 16.5 ± 0.4 μs, the “portion of peptide N-terminus in the "on" conformer” value ([2]; Y731F-α2, from amplitude of the •F3Y lifetime) was 20–30% and the “radical lifetime change / radical injection (in words)” value ([2]; Y731F-α2, listed as [Re]–•F3Y–βC19) was “no significant change in radical lifetime”. For the same compound, the “charge-separated state lifetime vs protein mutant” value [3] was “Identical lifetimes”, the “[Re^I]* emission decay, contribution of short component” value ([4]; pH 8.3, 22 ns component) was 81% and the “[Re^I]* emission decay, contribution of long component” value ([4]; pH 8.3, 58 ns component) was 19%. The “[Re^I]* emission lifetime, long component” value ([4]; pH 8.3, biphasic, [Re^I]* unchanged by proximal F3Y) was 58 ns, the “[Re^I]* emission lifetime, short component” value ([4]; pH 8.3, biphasic, quenching by deprotonated F3Y−) was 22 ns and the “fast time component, recombination of charge-separated state” value ([5]; flash quench, 20 mol equiv Ru(NH3)6Cl3, λdet 425 nm) was 100 ns. The “•F3Y lifetime τ395” value ([5]; free peptide, 395 nm, monoexponential, 50 μM peptide, 1 mM Ru(NH3)6Cl3, 1 mM CDP, 3 mM ATP, 15 mM MgSO4, 5% glycerol, 50 mM borate pH 8.3, average of 3–6 data sets) was 14.7 ± 0.2 μs, the “•F3Y lifetime τ410” value ([5]; free peptide, 410 nm, monoexponential, 50 μM peptide, 1 mM Ru(NH3)6Cl3, borate pH 8.3, average of 3–6 data sets) was 13.5 ± 0.2 μs and the “•F3Y lifetime τ425” value ([5]; free peptide, 425 nm, monoexponential, 50 μM peptide, 1 mM Ru(NH3)6Cl3, borate pH 8.3, average of 3–6 data sets) was 14.5 ± 0.4 μs. The “photochemical yield of •F3Y formation” value ([5]; optimized flash-quench system, 20 mol equiv Ru(NH3)6Cl3, calculated, see SI) was 4.9%.
